Screening results deposited in PubChem BioAssay by several laboratories.
The list is not random: actives were taken first. Their share in the collection is about 1.6%.
ATG4B inh = ATG4B (human) cysteine protease inhibition; Q9Y4P1; ATG4B cleavage of LC3-PLA2, NBD-HPC fluorescence, 1 h; inhibition, % at 8.33 µM; 340,000 compounds, 0.51% hits; in the data active means inhibition above about 40%
Target sequence (Q9Y4P1 whole entry, looked up): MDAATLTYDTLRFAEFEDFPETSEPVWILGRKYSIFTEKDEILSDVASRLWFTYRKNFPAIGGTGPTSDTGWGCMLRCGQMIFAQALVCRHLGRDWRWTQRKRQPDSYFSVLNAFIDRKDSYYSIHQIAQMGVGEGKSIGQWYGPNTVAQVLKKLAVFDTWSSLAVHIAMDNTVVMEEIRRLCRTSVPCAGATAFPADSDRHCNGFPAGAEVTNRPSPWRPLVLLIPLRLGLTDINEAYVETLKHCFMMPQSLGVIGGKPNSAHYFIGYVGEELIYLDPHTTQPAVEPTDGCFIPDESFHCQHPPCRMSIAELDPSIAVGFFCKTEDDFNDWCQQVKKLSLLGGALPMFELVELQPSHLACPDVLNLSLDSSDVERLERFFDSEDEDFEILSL
PKA-R1A act = PKA-R1A complex activation; P00514+P68181; PKA-R1A dissociation, Cy5-IP20 fluorescence polarization; scaled: DMSO 0%, 113 µM cGMP 100%; activation, % at 11.4 µM; 340,000 compounds, 0.083% hits;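 active means percent activation above the mean of all tested compounds plus 3 SD, cut at about 19% in these data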;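 further: higher means more PKAc released from R1A so a rise in polarization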
T cell HTS = T cell immune modulators affecting CD8 T cell-vesicle binding | 2C CD8+ T cell-vesicle binding, flow cytometry; stronger effect = lower value | response (vesicle binding), % at 7 µM | 330,000 compounds, 0.068% hits;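 active means response, share of CD8 T cells binding vesicles, and their 90th percentile fluorescence all below set limits, cut at about 80% in these data, passing the limit was not always enough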;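 further: values below 100% mean blocked vesicle binding to the CD8+ T cells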
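material = purified 2C TCR transgenic mouse naive CD8+ T cells | controls = Unloaded micro-vesicles (low), QL9 vesicles with 0.7% DMSO (high) | detection = cytometric PE anti-B7-1 and Alexa647 anti-CD8 signals after 1% paraformaldehyde fixation | incubation = binding step 1.5 h, 37 °C, antibody labelling 20 min, ice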
PKA-R2B act = activates the human PKA-R2B holoenzyme complex | PKA-R2B holoenzyme dissociation, Cy5-IP20 fluorescence polarization; R2B truncated from residue 108, S112A mutant; 0% DMSO only, 100% 113 µM cGMP | 340,000 compounds, 0.079% hits | P22694+P31323 | activation, % at 11.4 µM;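 active means activation above a cutoff set at the mean over all compounds plus 3 SD, cut at about 18% in these data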;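 further: higher means more holoenzyme dissociation and a rise in polarization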
HKDC1 inhibitor = HKDC1 (human) hexokinase inhibition | inhibition, % at 20 µM | 340,000 compounds, 0.16% hits | Q2TB90 | recombinant HKDC1, G6PDH/diaphorase resazurin coupled fluorescence;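 active means inhibition above about 35% when tested at 20 µM, limit read from the data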;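 further: plate controls were DMSO wells with enzyme for no effect and DMSO wells lacking enzyme for full effect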
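System: Recombinant HKDC1 hexokinase | Amount: HKDC1 at 5 µg/mL | Reagent: Glucose with 1 mM ATP | Doses: Single 20 µM dose | Incubation: Reaction time 90 min, room temperature, protected from light | Signal: Coupled resazurin fluorescence, excitation 525 nm, emission 613 nm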
PfG6PD inh = PfG6PD (Plasmodium falciparum) enzyme inhibition | PfGluPho enzyme, NADPH resazurin-diaphorase fluorescence | inhibition, % at 20 µM | 350,000 compounds, 0.78% hits | AID 504690;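 active means inhibition reaching at least a set limit at 20 µM in the primary screen, cut at about 59% in these data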;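 further: 0% = DMSO wells with substrate and 100% = DMSO wells lacking glucose-6-phosphate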
PLA2 ctr = inhibits human PLA2, flagging false ATG4B inhibitors. 1,600 compounds, 66% hits. shares compounds with ATG4B inh. inhibition, % at 8.33 µM. purified PLA2, NBD-C6-HPC fluorescence, 45 min; in the data active means inhibition above about 50%
Target sequence (P04054 whole entry, looked up): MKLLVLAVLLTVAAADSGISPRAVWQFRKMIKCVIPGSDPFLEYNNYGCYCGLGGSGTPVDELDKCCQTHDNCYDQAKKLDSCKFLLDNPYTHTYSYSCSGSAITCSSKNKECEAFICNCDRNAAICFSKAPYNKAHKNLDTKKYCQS
* hit, by the source's call.

O=C(CCc1cccc(Cl)c1)N1CCCC(Nc2ccccc2)C1 (stereo not drawn) was read as ATG4B inh 48*, PKA-R1A act -9, T cell HTS 96, PKA-R2B act -6, HKDC1 inhibitor 4, PfG6PD inh -2 and PLA2 ctr 50.
Cc1ccccc1-c1nnn(Cc2ccc(F)cc2Cl)n1 was read as ATG4B inh 44*, PKA-R1A act -7, T cell HTS 183, PKA-R2B act -7, HKDC1 inhibitor -1, PfG6PD inh -5 and PLA2 ctr 46.
COc1ccc(NC(=O)c2ccco2)cc1NC(=O)c1c(OC)cccc1OC was read as ATG4B inh 46*, PKA-R1A act 0, T cell HTS 321, PKA-R2B act 3, HKDC1 inhibitor -1, PfG6PD inh 6 and PLA2 ctr 52*.
For COCCn1c(N)c(N(Cc2ccccc2)C(=O)C(C)Oc2ccc(Br)cc2)c(=O)[nH]c1=O (stereo not drawn) the results were PKA-R1A act -2, PKA-R2B act -10 and PfG6PD inh -14.
For COC(=O)c1ccc(C(=O)N2CCCC(Nc3ccc(C(C)C)cc3)C2)cc1 (stereo not drawn) the results were ATG4B inh 81*, PKA-R1A act 11, T cell HTS 291, PKA-R2B act 0, HKDC1 inhibitor 2, PfG6PD inh 6 and PLA2 ctr 82*.
Screening O=C(O)c1cc2c(cc1NC(=O)c1ccccc1C(F)(F)F)OCCCO2 returned ATG4B inh 63*, PKA-R1A act -2, T cell HTS 198, PKA-R2B act -8, HKDC1 inhibitor -5, PfG6PD inh -5 and PLA2 ctr 63*.
`Cc1ccc(C)c(OCC(=O)N2CCN(c3ncccn3)CC2)c1` gave ATG4B inh -1, PKA-R1A act -7, T cell HTS 731, PKA-R2B act -4, HKDC1 inhibitor 3 and PfG6PD inh -1.
`COc1ccc(C(=O)OCC2CC(c3ccccc3)=NO2)cc1OC` (stereo not drawn) gave ATG4B inh -5, PKA-R1A act 4, T cell HTS 258, PKA-R2B act -6, HKDC1 inhibitor -3 and PfG6PD inh -5.
For O=C(O)c1ccc(-c2sc(Nc3ccccc3)n[n+]2-c2ccc(F)cc2)cc1 the results were ATG4B inh -15, PKA-R1A act 6, T cell HTS 349, PKA-R2B act -5, HKDC1 inhibitor -5 and PfG6PD inh 12.
For NC(=O)c1ccc(N2CCN(c3ccccc3O)CC2)c([N+](=O)[O-])c1 the results were ATG4B inh 33, PKA-R1A act 7, T cell HTS 386, PKA-R2B act -3, HKDC1 inhibitor 2 and PfG6PD inh -12.
For COc1ccccc1NS(=O)(=O)c1cc(NC(C)=O)ccc1N1CCCCC1 the results were ATG4B inh -4, PKA-R1A act -16, T cell HTS 283, PKA-R2B act -5, HKDC1 inhibitor 0 and PfG6PD inh 49.
For COc1cccc(C2SCC(=O)N2c2ccc(Cl)cc2)c1OC (stereo not drawn) the results were ATG4B inh -3, PKA-R1A act -3, T cell HTS 224, PKA-R2B act -6, HKDC1 inhibitor -1 and PfG6PD inh -4.
`COc1ccc(C)cc1S(=O)(=O)N(CC(=O)Nc1cccc([N+](=O)[O-])c1)c1ccccc1` gave ATG4B inh 84*, PKA-R1A act 5, T cell HTS 150, PKA-R2B act -5, HKDC1 inhibitor 15, PfG6PD inh 13 and PLA2 ctr 90*.
O=C1/C(=C\c2cccc(O)c2O)SC(=S)N1Cc1ccccc1 was read as ATG4B inh 74*, PKA-R1A act 4, T cell HTS 151, PKA-R2B act 3, HKDC1 inhibitor 9, PfG6PD inh 27 and PLA2 ctr 89*.
CC1CC1C(=O)N1CCN(S(=O)(=O)c2cc(C(F)(F)F)cc(C(F)(F)F)c2)CC1 (stereo not drawn) was read as ATG4B inh 2, PKA-R1A act -2, T cell HTS 364, PKA-R2B act 3, HKDC1 inhibitor 0 and PfG6PD inh 8.
`CCOC(=O)c1c(NC(=O)C(C)Sc2nnc(C)c(=O)[nH]2)sc2c1CCCC2` (stereo not drawn) gave ATG4B inh 62*, PKA-R1A act -5, T cell HTS inactive, PKA-R2B act 0, HKDC1 inhibitor 4, PfG6PD inh -10 and PLA2 ctr 65*.
O=C(c1ccc2c(=O)n(C3CCCC3)c(=S)[nH]c2c1)N1CCc2ccccc21 was read as ATG4B inh 54*, PKA-R1A act -24, T cell HTS 626, PKA-R2B act -8, HKDC1 inhibitor 0, PfG6PD inh -1 and PLA2 ctr 77*.
O=C(c1ccc(Oc2ccccc2)cc1)C1CCCN(C(=O)c2cnccn2)C1 (stereo not drawn) was read as ATG4B inh -1, PKA-R1A act -2, T cell HTS 364, PKA-R2B act -2, HKDC1 inhibitor -2 and PfG6PD inh 4.
Screening Fc1ccc(CSc2nc3ccccc3[nH]2)c2ccccc12 returned ATG4B inh 66*, PKA-R1A act -18, T cell HTS 217, PKA-R2B act -10, HKDC1 inhibitor 1, PfG6PD inh -2 and PLA2 ctr 74*.
Fc1ccc(CNC(=S)Nc2cccc(C(F)(F)F)c2)cc1 was read as ATG4B inh 71*, PKA-R1A act -7, T cell HTS 258, PKA-R2B act -7, HKDC1 inhibitor -3, PfG6PD inh 4 and PLA2 ctr 70*.
`N#Cc1c(-c2ccncc2)c2c([nH]c1=S)CCCC2` gave ATG4B inh -9, PKA-R1A act -5, T cell HTS 319, PKA-R2B act -1, HKDC1 inhibitor -1 and PfG6PD inh 52.
`Cc1ccccc1C(=O)NC(=S)Nc1ccc(Cc2ccncc2)cc1` gave ATG4B inh 46*, PKA-R1A act -10, T cell HTS 342, PKA-R2B act -10, HKDC1 inhibitor 1, PfG6PD inh 13 and PLA2 ctr 49.
`Cc1ccc(C)c(NC(=O)CN2C(=O)C3CC=CCC3C2=O)c1` (stereo not drawn) gave PKA-R1A act -2, PKA-R2B act 0 and PfG6PD inh 6.
